Data as given in ChEMBL document CHEMBL2424521, “Long-lasting inhibition of EGFR autophosphorylation in A549 tumor cells by intracellular accumulation of non-covalent inhibitors” (Bioorg Med Chem Lett, 2013).
Activity calls are given as the source filed them. The calls are words filed in the database; no cut-off is given here.

Columns and labels:
[1] = tested on: A549; assay: Cellular uptake in human A549 cells incubated for 1 hr followed by compound washout measured at 1 hr by HPLC-MS/MS analysis; type: ADME, cell-based; details: a549, 1 h
Outline: (§1)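 A549 cells (wild-type EGFR) exposed to 1 µM extracellular compound for 1 h; intracellular content quantified by HPLC-ESI-MS/MS immediately after or 8 h after removal of compound (drug-free incubation) as pmol/mg protein; converted to µM using average cell volume per mg protein estimated from equilibrium distribution of 3-O-methyl-D-[1-³H]glucose in A549 cells.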

[2] = tested on: A549; assay: Cellular uptake in human A549 cells incubated for 1 hr followed by compound washout measured after 8 hrs by HPLC-MS/MS analysis; type: ADME, cell-based; details: a549, 1 h; outline: as §1
[3] = Percentage unbound in human A549 cells at 1 uM after 4 hrs by equilibrium dialysis method; type: ADME, cell-based
[4] = target: T1, Epidermal growth factor receptor (Homo sapiens, UniProt P00533); details: A549, at 1 µM
T1 sequence (P00533 whole entry): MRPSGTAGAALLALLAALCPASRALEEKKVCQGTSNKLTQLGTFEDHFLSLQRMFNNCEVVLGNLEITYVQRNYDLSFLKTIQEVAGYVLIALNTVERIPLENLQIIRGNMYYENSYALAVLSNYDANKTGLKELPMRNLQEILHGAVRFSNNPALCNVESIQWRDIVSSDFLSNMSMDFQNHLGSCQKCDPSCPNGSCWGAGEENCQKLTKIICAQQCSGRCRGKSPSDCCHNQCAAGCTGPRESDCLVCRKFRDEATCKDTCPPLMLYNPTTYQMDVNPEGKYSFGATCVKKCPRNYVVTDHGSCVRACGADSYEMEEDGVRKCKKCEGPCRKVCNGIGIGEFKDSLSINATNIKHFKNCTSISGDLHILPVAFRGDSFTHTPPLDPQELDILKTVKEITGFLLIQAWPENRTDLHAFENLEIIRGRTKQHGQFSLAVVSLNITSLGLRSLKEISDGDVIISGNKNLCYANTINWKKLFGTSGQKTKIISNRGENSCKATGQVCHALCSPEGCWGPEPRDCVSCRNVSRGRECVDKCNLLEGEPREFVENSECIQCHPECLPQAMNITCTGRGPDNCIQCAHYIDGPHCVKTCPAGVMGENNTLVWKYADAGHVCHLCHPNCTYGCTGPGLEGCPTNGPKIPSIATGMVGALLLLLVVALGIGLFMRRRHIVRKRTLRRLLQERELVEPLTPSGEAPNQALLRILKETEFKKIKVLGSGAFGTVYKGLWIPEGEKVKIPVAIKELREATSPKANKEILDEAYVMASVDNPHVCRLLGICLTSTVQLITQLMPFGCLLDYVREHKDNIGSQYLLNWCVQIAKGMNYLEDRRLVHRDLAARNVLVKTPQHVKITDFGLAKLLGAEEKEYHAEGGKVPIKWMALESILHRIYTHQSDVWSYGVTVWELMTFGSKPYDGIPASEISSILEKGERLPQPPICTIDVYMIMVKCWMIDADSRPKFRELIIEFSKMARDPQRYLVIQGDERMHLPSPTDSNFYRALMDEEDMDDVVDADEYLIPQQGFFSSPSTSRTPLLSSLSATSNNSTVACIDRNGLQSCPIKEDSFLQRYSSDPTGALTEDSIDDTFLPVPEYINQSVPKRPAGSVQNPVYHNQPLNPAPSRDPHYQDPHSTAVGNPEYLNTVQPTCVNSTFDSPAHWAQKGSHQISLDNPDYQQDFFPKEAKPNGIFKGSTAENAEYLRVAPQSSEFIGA

[5] = target: T1, Epidermal growth factor receptor
[6] = target: T1, Epidermal growth factor receptor; details: at 1 µM
[7] = Stability of the compound in human A549 cell lysates up to 24 hrs in presence of cysteine; type: physicochemical; details: a549, 24 h
Outline: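 Compound incubated with A549 cell lysate plus molar excess of cysteine as trapping reagent; cysteine conjugate formation monitored by HPLC–MS for up to 24 h.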

[8] = target: T1, Epidermal growth factor receptor; assay: Inhibition of wild type EGFR autophosphorylation in human A549 cells incubated for 1 hr followed by compound washout measured at 1 hr by Western blot analysis; type: cell-based
[9] = target: T1, Epidermal growth factor receptor; assay: Inhibition of wild type EGFR autophosphorylation in human A549 cells at 1 uM incubated for 1 hr followed by compound washout measured after 8 hrs by Western blot analysis; type: cell-based
Outline: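 A549 cells expressing wild-type EGFR treated 1 h with inhibitor at 1 µM, then washed with drug-free medium; EGFR autophosphorylation in intact cells read by Western blot 8 h after compound removal; percent inhibition as mean of at least two independent experiments ± SEM.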

[10] = target: T1, Epidermal growth factor receptor; assay: Inhibition of wild type EGFR autophosphorylation in human A549 cells incubated for 1 hr followed by compound washout measured after 8 hrs by Western blot analysis; type: cell-based

Drug uptake [1]	Drug uptake [2]	fraction unbound at 4 h, 1 µM [3]	inhibition [4]	IC50 [5]	inhibition [6]	Stability [7]	IC50 [8]	inhibition [9]	IC50 [10]	SMILES
13 µM	< 0.05 µM	–	–	–	–	–	–	–	–	Nc1ccc2ncnc(Nc3cccc(Br)c3)c2c1
< 0.05 µM	< 0.05 µM	–	–	–	–	–	–	–	–	C=CC(=O)Nc1ccc2ncnc(Nc3cccc(Br)c3)c2c1
26 µM	< 0.05 µM	–	–	–	–	–	–	–	–	CN(C)CCC(=O)Nc1ccc2ncnc(Nc3cccc(Br)c3)c2c1

The remaining lines, values behind:

SMILES	Drug uptake [1]	Drug uptake [2]	fraction unbound at 4 h, 1 µM [3]	inhibition [4]	IC50 [5]	inhibition [6]	Stability [7]	IC50 [8]	inhibition [9]	IC50 [10]
O=C(CCCN1CCCCC1)Nc1ccc2ncnc(Nc3cccc(Br)c3)c2c1	147 µM	7.2 µM	0.157	98%	0.63 nM	inactive	Stable	5.7 nM	96%	13.5 nM
COc1cc2ncnc(Nc3ccc(F)c(Cl)c3)c2cc1OCCCN1CCOCC1 [GEFITINIB]	271 µM	2.3 µM	0.322	–	–	–	–	–	–	–
Brc1cccc(Nc2ncnc3ccc(NCCCN4CCCCC4)cc23)c1	324 µM	105 µM	0.077	95%	0.41 nM	–	–	1.7 nM	90%	14.1 nM
O=C(CCOc1ccccc1)Nc1ccc2ncnc(Nc3cccc(Br)c3)c2c1	72 µM	0.7 µM	–	–	–	–	Stable	–	–	–
O=C(COc1c(F)c(F)c(F)c(F)c1F)Nc1ccc2ncnc(Nc3cccc(Br)c3)c2c1	240 µM	3.6 µM	–	–	–	–	Stable	–	–	–
